Laboratory results published in paper PMC4899155 (Molecular pharmaceutics, 2016).

Legend:
Jurkat cells [1] = assay: Intracellular calcium assay; format: cell-based, human
Jurkat cells [2] = assay: IL-2 ELISA assay in PMA/PHA stimulated Jurkat cells; format: cell-based, human; settings: for IL-2 secretion: PMA/PHA stimulated Jurkat cells
How it was run: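 Jurkat cells were kept in RPMI 1640 with L-glutamine and 10% FBS at 37°C, 5% CO2, about 10^6 cells/ml. […] After 15 min, a PHA (25 μg/mL)/PMA (1.25 μg/ml) mixture in PBS:DMSO (80:1) was added and cells were incubated 24 h at 37°C. Supernatant IL-2 was measured by human IL-2 ELISA.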

[3] = Single dose pharmacokinetic study in mice; format: in vivo; settings: 5 mg/kg i.p.
How it was run: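 Mice received a single 5 mg/kg i.p. dose of test compound in 10% DMSO, 40% propylene glycol and 50% PBS. Compound levels were followed over time in brain, lung and blood, with N = 3.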

Ova S/C Balb/c mice [4] = assay: Airway hyper-responsiveness to methacholine; format: in vivo, mouse
How it was run: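 Male Balb/c mice were sensitized i.p. with 2 mg/kg/d ovalbumin in 2 mg alum on days 0, 7 and 14, then challenged intranasally with 1 mg/kg/d ovalbumin on days 23–27. Dosing was by i.p. injection 40 min before testing, or twice daily during challenge. The dexamethasone control was 4 mg/kg i.p. daily for 8 days. sRaw was measured versus aerosolized methacholine (mg/ml) in conscious mice (4-7/group, mean ± SEM).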

[5] = Blood concentration under repeated dosing / osmotic minipump in Ova S/C mice; format: in vivo, Balb/c mice
How it was run: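 Ova-sensitized/challenged Balb/c mice received test compound by surgically implanted osmotic minipump at 20 mg/kg/day for 7 days, or by two i.p. injections daily over the 5-day challenge period. Blood concentration was taken on the day of airway hyper-responsiveness measurement (day 28).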

[6] = Metabolic stability in mouse liver microsomes; format: in vitro ADME
Ova S/C Balb/c mice [7] = assay: Mucin volume density; format: in vivo, mouse
How it was run: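 Ova-sensitized/challenged Balb/c mice were dosed as single 20 mg/kg i.p. 40 min before analysis, twice-daily 20 mg/kg i.p. for 5 days, osmotic pump 20 mg/kg/day for 7 days, or dexamethasone 4 mg/kg daily for 8 days. Formalin-perfused lungs were cut into 5 μm paraffin sections and stained with periodic acid fluorescent Schiff. Mucin area in axial-bronchus epithelium per basement-membrane length was normalized to control and Ova groups (5-7 mice/group).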

[8] = Metabolic stability in human S9 fraction; format: in vitro ADME; settings: 1 hour incubation
Jurkat cells [9] = assay: Automated patch-clamp electrophysiology for Jurkat cells; format: cell-based, human; settings: in the presence of an EC3 concentration of GABA (0.3 μM)
[10] = Metabolic stability in mouse S9 fraction; format: in vitro ADME; settings: 1 hour incubation
α4β3γ2 GABAAR = α4β3γ2 GABAAR (Homo sapiens, UniProt P18507+P48169); settings: α4β3γ2 ref 27; cited from earlier work
Sequence of α4β3γ2 GABAAR (P48169 36-554): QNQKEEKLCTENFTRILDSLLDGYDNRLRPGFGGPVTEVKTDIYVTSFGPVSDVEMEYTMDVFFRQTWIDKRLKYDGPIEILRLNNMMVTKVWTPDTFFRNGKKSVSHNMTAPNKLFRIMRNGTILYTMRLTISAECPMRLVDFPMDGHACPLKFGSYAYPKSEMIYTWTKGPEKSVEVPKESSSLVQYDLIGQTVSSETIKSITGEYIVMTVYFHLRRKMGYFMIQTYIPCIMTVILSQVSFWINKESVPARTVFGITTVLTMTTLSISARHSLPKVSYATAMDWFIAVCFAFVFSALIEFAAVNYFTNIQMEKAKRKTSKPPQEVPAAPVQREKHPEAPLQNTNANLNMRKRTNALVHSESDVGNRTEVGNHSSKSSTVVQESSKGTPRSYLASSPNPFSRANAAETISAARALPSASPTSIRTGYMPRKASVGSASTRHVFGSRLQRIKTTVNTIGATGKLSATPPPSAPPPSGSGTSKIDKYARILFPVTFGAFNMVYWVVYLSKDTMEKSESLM
Sequence of α4β3γ2 GABAAR (P28472 26-473 partner): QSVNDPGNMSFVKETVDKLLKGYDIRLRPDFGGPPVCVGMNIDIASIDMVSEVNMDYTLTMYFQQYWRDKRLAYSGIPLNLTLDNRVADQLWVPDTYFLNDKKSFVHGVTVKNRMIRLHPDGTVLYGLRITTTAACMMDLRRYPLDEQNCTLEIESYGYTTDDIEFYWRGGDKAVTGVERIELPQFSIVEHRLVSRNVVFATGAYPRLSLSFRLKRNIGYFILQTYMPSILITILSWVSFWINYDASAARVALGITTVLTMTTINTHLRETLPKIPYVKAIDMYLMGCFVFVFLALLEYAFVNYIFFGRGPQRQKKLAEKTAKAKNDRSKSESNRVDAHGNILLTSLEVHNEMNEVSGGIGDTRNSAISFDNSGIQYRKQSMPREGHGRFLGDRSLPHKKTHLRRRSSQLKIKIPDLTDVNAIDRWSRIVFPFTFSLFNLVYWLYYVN
Sequence of α4β3γ2 GABAAR (P18507 40-475): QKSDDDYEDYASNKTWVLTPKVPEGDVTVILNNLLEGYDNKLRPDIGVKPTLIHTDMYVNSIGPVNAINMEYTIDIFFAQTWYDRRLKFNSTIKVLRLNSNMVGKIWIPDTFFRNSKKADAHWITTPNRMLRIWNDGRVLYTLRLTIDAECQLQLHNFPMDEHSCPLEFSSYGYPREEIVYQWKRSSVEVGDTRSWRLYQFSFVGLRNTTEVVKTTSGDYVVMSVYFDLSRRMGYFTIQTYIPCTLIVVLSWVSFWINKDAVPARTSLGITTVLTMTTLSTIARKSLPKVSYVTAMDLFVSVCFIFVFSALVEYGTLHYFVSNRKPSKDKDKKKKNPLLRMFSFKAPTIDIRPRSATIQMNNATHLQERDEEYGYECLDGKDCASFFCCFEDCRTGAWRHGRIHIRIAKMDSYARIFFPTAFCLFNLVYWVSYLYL

Ova S/C Balb/c mice [11] = assay: Airway eosinophilia; format: in vivo, mouse
[12] = Stability in mouse plasma; format: in vitro ADME
Balb/c mice = assay: Rotarod assay; format: in vivo, mouse; settings: 10 minutes after injection, 15 rpm
[13] = Metabolic stability in human liver microsomes; format: in vitro ADME
[14] = tested on: guinea pig tracheal rings; assay: Guinea pig airway smooth muscle organ bath; format: cell-based; settings: 100 μM, rings contracted with 1 μM substance P, compared to vehicle
α6β3γ2 GABAAR = settings: at concentrations higher that 1 μM ref 27; cited from earlier work

With NCCCC(=O)O [GABA, reference compound] the “increase in [Ca2+]i” value (Jurkat cells [1]; 150 mM) was “fully suppressed”, the “concentration able to reduce the [Ca2+]i levels” value (Jurkat cells [1]; Jurkat cells) was at least 30 mM and the “IL-2 secretion” value (Jurkat cells [2]; 1 nM) was “ineffective”. The “IL-2 secretion” value (Jurkat cells [2]; 100 nM) was “significantly reduced secretion of IL-2”.
With CCOC(=O)c1ncn2c1[C@@H]1CCCN1C(=O)c1cc(OC)ccc1-2 [XHE-III-74EE] the “AUC in brain as % of the AUC in blood” value [3] was 79%, the “AUC in lung as % of the blood AUC” value [3] was 60% and the “Cmax in blood versus lung” value [3] was “roughly two times higher in blood than in lung”. The Tmax in blood [3] was 10 min, the Tmax in lung [3] was 3 min and the half-life in brain [3] was 36.7 min. For the same compound, the half-life in lung [3] was 17.6 min, the “methacholine-induced AHR (sRaw), words” value (Ova S/C Balb/c mice [4]; 20 mg/kg i.p. twice daily for 5 days) was “reduced methacholine-induced AHR” and the “methacholine-induced AHR (sRaw), words” value (Ova S/C Balb/c mice [4]; osmotic pump, 20 mg/kg daily for 7 days) was “effective in reducing AHR at low concentrations of methacholine”. For the same compound, the “methacholine-induced AHR (sRaw), words” value (Ova S/C Balb/c mice [4]; single i.p. 10 mg/kg, 40 minutes prior to analysis) was “did not alter AHR”, the “methacholine-induced AHR (sRaw), words” value (Ova S/C Balb/c mice [4]; single i.p. 20 mg/kg, 40 minutes prior to analysis) was “did not alter AHR” and the “blood concentration, continuous release by implanted minipumps” value ([5]; implanted minipumps (Discussion)) was 27.2 ng/mL. For the same compound, the “constant blood concentration at the day of AHR measurement” value ([5]; implanted minipumps, 20 mg/kg/day for 7 days) was 27.2 ± 2.7 ng/g, the cmax ([5]; twice daily i.p. injection) was 216 ng/mL and the “Mouse liver microsomes % remaining after 1 hour” value ([6]; 1 hour incubation) was 86.3 ± 0.3%. For the same compound, the “predicted half-life” value ([6]; mouse liver microsomes and S9 fraction) was “several hours”, the “airway mucous metaplasia / mucin volume density” value (Ova S/C Balb/c mice [7]; 20 mg/kg i.p. injections daily for 5 days) was “did not significantly change airway mucous metaplasia” and the “airway mucous metaplasia / mucin volume density” value (Ova S/C Balb/c mice [7]; 20 mg/kg/day via osmotic pump) was “no change in airway mucous metaplasia”. The “mucin production” value (Ova S/C Balb/c mice [7]; acute, single i.p. injection for 40 minutes) was “did not change mucin production”, the “human S9 fraction % remaining after 1 hour” value [8] was 95.6 ± 0.3% and the GABA-induced current potentiation (Jurkat cells [9]) was 734%. For the same compound, the “Mouse S9 fraction % remaining after 1 hour” value [10] was 98.4 ± 0.4%, the “reported GABAAR subtype selectivity” value (α4β3γ2 GABAAR) was “subtype-selective” and the “airway eosinophilia” value (Ova S/C Balb/c mice [11]; 20 mg/kg twice i.p. injection daily for 5 days) was “not effective in reducing airway eosinophilia”. For the same compound, the “airway eosinophilia” value (Ova S/C Balb/c mice [11]; 20 mg/kg via osmotic pump) was “no change in airway eosinophilia”, the “airway eosinophilia” value (Ova S/C Balb/c mice [11]; acute, single i.p. injection 20 mg/kg for 40 minutes) was “not effective in reducing airway eosinophilia” and the “Mouse plasma (stability; row prints no unit or time)” value ([12]; Table 1 of in vitro metabolic stability) was 92.6 ± 0.2. For the same compound, the “stability in blood plasma” value ([12]; at least one hour) was “stable in blood plasma”, the “motor impairment on rotarod” value (Balb/c mice; 5 mg/kg i.p.) was “did not impair motorsensory coordination” and the “motor impairment on rotarod” value (Balb/c mice; 40 mg/kg i.p.) was “did cause motor-impairing effects”. For the same compound, the “extent of inhibition of PMA/PHA-induced increases in [Ca2+]i” value (Jurkat cells [1]; Jurkat cells, Fluo-4) was “partial inhibition”, the IC50 (Jurkat cells [1]; read-out: IC50, PMA/PHA-induced increase in [Ca2+]i, Jurkat cells, Fluo-4) was 0.0243 ± 0.0098 µM and the “human liver microsomes % remaining after 1 hour” value ([13]; 1 hour incubation) was 99.2 ± 0.15%. The “predicted half-life” value ([13]; human liver microsomes and S9 fraction) was “several hours”, the “IL-2 production” value (Jurkat cells [2]; under similar conditions, without supplemental GABA) was “did not reduce IL-2 production” and the “relaxation of airway smooth muscle contractile force” value [14] was “induced active relaxation”. For the same compound, the “reported activity at α6β3γ2 GABAAR” value (α6β3γ2 GABAAR) was “some activity”.
With C[C@@H]1C[C@H]2[C@@H]3CCC4=CC(=O)C=C[C@]4(C)[C@@]3(F)[C@@H](O)C[C@]2(C)[C@@]1(O)C(=O)CO [dexamethasone, reference compound] the “airway mucous metaplasia / mucin volume density” value (Ova S/C Balb/c mice [7]; single i.p. injection daily for 8 days, 4 mg/kg, p<0.01) was “significantly decreased mucous metaplasia” and the “airway eosinophilia” value (Ova S/C Balb/c mice [11]; 4 mg/kg i.p. daily for 8 days) was “significantly decreased airway eosinophilia”.
For CN1C(=O)CN=C(c2ccccc2)c2cc(Cl)ccc21 [diazepam, reference compound], the “motor impairment on rotarod” value (Balb/c mice; 5 mg/kg i.p.) was “induced significant motor impairment”.
